MC4R ag barr: MC4R agonists recruiting beta-arrestin, primary screen, cell-based, luminescence, agonist arm of biased-ligand search; Melanocortin receptor 4 (Homo sapiens), P32245; U2OS MC4R beta-arrestin complementation; percent of melanotan II response, DMSO zero; activation, % at 8.9 µM; 0.98% of 360,000 active;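 active = activation above a per-plate cutoff, the mean activation of sample wells on that plate plus 3 SD, cut at about 8% in these data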
Beta apoptosis: inhibitors of cytokine-induced beta cell apoptosis, primary screen, luminescence | INS-1E cytokine-induced death, ATP luminescence, 48 h; percent of positive-control rescue, neutral wells zero | protection from apoptosis, % (concentration not given with the values) | 0.8% of 300,000 active;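 active = Every replicate reaches about 75%, or at least half do and their mean reaches it too, limit read from the data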;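 also: higher means more ATP so stronger rescue from cytokine killing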
ANO1 activ: TMEM16A chloride channel activators or potentiators, primary screen, cell-based, HTS; HEK293 TMEM16A/YFP-H148Q/I152L, iodide quench fluorescence; active compounds read low; 0.3% of 340,000 active; AID 623877, 2012; Anoctamin-1 (Mus musculus), Q8BHY3; B-score at 10 µM;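 active = fluorescence-ratio B-score plate-corrected deviation score at least 3 library SD below zero, with starting fluorescence score within 5 deviations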;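 also: channel opened by trigger with iodide after compound preincubation; score built on the fluorescence ratio of max minus min over baseline; more negative score means more quench and so TMEM16A activation or potentiation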
MC4R antagonist: MC4R antagonists of cAMP signaling, primary screen, cell-based, TR-FRET, antagonist arm of biased-ligand search; Melanocortin receptor 4 (Homo sapiens), P32245; inhibition, % at 6.5 µM; 0.48% of 360,000 active; MC4R-expressing cells, MTII-stimulated cAMP, LANCE TR-FRET;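 active = inhibition above its plate's cutoff, the mean of tested wells on that plate plus 3 SD, cut at about 29% in these data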
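Material: U2OS-MC4R stable cell line | Reagent: Melanotan II challenge after compound preincubation | Doses: One concentration, 6.5 µM nominal | Incubation: 30-min compound preincubation, 1-h Melanotan II challenge, 1-h detection, room temperature | Signal: TR-FRET cAMP assay | Replicates: One well per compound, no replicates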
CSC inhib: cancer stem cell viability inhibitors, primary screen, luminescence; cancer stem cell-like cells viability; inhibition, % at 7.5 µM; 1.1% of 300,000 active; AID 2717, 2010; in the data active = inhibition above about 75%; tested in HMLE shEcad cells
TMEM16A inh: TMEM16A chloride channel inhibitors, primary screen, cell-based, HTS | Anoctamin-1 (Mus musculus), Q8BHY3 | normalized B-score (activity score, 25-100; higher = stronger inhibition) at 10 µM | 1.2% of 310,000 active | HEK293 TMEM16A/YFP iodide influx fluorescence, ionomycin;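 active = ratio plate-corrected score three or more library SD toward inhibition, starting fluorescence score within five deviations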;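 also: score derived from kinetic fluorescence span divided by baseline fluorescence per well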
Numbers stand for hits. Hits are enriched below; roughly 3.8% of the tested compounds scored in any of these assays.

`Oc1c(Br)cc(Br)cc1/C=N/Nc1ccc(Cl)nn1` gave MC4R ag barr inactive, Beta apoptosis 98, ANO1 activ inactive, MC4R antagonist inactive, CSC inhib 100 and TMEM16A inh inactive.
For COc1ccc(/C=N/n2c(C)nc3ccccc3c2=O)cc1 the results were MC4R ag barr inactive, Beta apoptosis inactive, ANO1 activ inactive, MC4R antagonist inactive, CSC inhib inactive and TMEM16A inh inactive.
Screening Cc1cc(C(=O)Nc2cccc3c2O[C@@H](CN(C)S(C)(=O)=O)[C@H](C)CN([C@@H](C)CO)C3=O)n(C)n1 returned MC4R ag barr inactive, ANO1 activ inactive and MC4R antagonist inactive.
Screening CSc1sc(C(=O)NN)c2c1C(O)CCC2 (stereo unspecified) returned MC4R ag barr inactive, Beta apoptosis inactive, ANO1 activ inactive, MC4R antagonist inactive, CSC inhib inactive and TMEM16A inh inactive.
Screening CCc1ccc(Nc2n[n+](-c3ccccc3)c(-c3c(Cl)cccc3Cl)s2)cc1 returned MC4R ag barr inactive, Beta apoptosis 108, ANO1 activ -8.1, MC4R antagonist inactive, CSC inhib 109 and TMEM16A inh 100.
`COc1ccc(OCC(=O)Nc2cc(S(=O)(=O)N3CCCC3)ccc2Cl)cc1` gave MC4R ag barr 9.0, ANO1 activ inactive and MC4R antagonist inactive.
For CC(C)(C)c1cc(NS(=O)(=O)c2ccc(Br)s2)no1 the results were MC4R ag barr inactive, Beta apoptosis inactive, ANO1 activ inactive, MC4R antagonist inactive, CSC inhib inactive and TMEM16A inh inactive.
`CCC(C)n1c(=S)[nH]c2c(sc3ccc([N+](=O)[O-])cc32)c1=O` (stereo unspecified) gave MC4R ag barr inactive, Beta apoptosis inactive, ANO1 activ inactive, MC4R antagonist inactive, CSC inhib inactive and TMEM16A inh 25.
COc1ccc(C(=O)C2CCCN(Cc3ccc4nonc4c3)C2)cc1OC (stereo unspecified) was read as MC4R ag barr inactive, Beta apoptosis inactive, ANO1 activ inactive, MC4R antagonist inactive, CSC inhib inactive and TMEM16A inh inactive.
`COc1ccc2[nH]c(O)c(N=NC(=O)c3ccc(NS(=O)(=O)c4cccs4)cc3)c2c1` gave MC4R ag barr 9.0, Beta apoptosis inactive, ANO1 activ inactive and MC4R antagonist inactive.
Screening O=C(COc1ccccc1-c1ccccc1)N/N=C/c1cccc2ccccc12 returned MC4R ag barr inactive, Beta apoptosis inactive, ANO1 activ inactive, MC4R antagonist inactive, CSC inhib 95 and TMEM16A inh inactive.
OCCN(CCO)CC(O)COc1ccc(C23CC4CC(CC(C4)C2)C3)cc1 (stereo unspecified) was read as MC4R ag barr inactive, Beta apoptosis inactive, ANO1 activ inactive, MC4R antagonist inactive, CSC inhib 78 and TMEM16A inh inactive.
Screening C=CCOC(=O)N1CCC2CC1c1cc(-c3cccc(C)c3)ccc12 (stereo unspecified) returned MC4R ag barr inactive and MC4R antagonist inactive.
For O=C(NCc1ccccc1)c1cc(C2CCCCN2C(=O)c2ccc3c(c2)CCO3)on1 (stereo unspecified) the results were MC4R ag barr inactive and MC4R antagonist inactive.
`Cc1cc(-c2nnc3n2N=C(c2ccccc2)CS3)n[nH]1` gave MC4R ag barr inactive, Beta apoptosis inactive, ANO1 activ inactive, MC4R antagonist inactive, CSC inhib inactive and TMEM16A inh inactive.
For COc1ccc(Cn2c(/C=C/c3ccccc3)nc3ccccc32)cc1 the results were MC4R ag barr inactive, Beta apoptosis inactive, ANO1 activ inactive, MC4R antagonist inactive, CSC inhib inactive and TMEM16A inh inactive.
Cc1cc[n+](CCC(=O)O)c2ccccc12 was read as MC4R ag barr inactive, Beta apoptosis inactive, ANO1 activ inactive, MC4R antagonist inactive and TMEM16A inh inactive.
`O=C(NC(=S)Nc1nc(-c2cccc([N+](=O)[O-])c2)cs1)c1cc(Cl)ccc1Cl` gave MC4R ag barr inactive, Beta apoptosis inactive, ANO1 activ inactive, MC4R antagonist inactive, CSC inhib inactive and TMEM16A inh inactive.
COc1cccc(C(NC(C)=O)c2nc(-c3cccc(F)c3)cs2)c1 (stereo unspecified) was read as MC4R ag barr inactive and MC4R antagonist inactive.
Screening Cc1ccc(S(=O)(=O)N(C)C[C@@H]2Oc3ccc(NC(=O)CCC(F)(F)F)cc3CC(=O)N([C@@H](C)CO)C[C@@H]2C)cc1 returned MC4R ag barr inactive, Beta apoptosis inactive, ANO1 activ inactive, MC4R antagonist inactive and CSC inhib inactive.
Screening CCOc1ccc(S(=O)(=O)NCc2ccncc2)cc1 returned MC4R ag barr inactive, Beta apoptosis 116, ANO1 activ inactive, MC4R antagonist inactive, CSC inhib inactive and TMEM16A inh 25.
CC(O)(c1cccc(F)c1)c1nc(-c2ccoc2)cs1 (stereo unspecified) was read as MC4R ag barr inactive and MC4R antagonist inactive.
Screening COc1ccc(Br)cc1CSC(=N)N returned MC4R ag barr inactive, ANO1 activ inactive, MC4R antagonist inactive, CSC inhib inactive and TMEM16A inh inactive.
`Cc1cc(-c2nnc3n2N=C(c2ccc(-c4ccccc4)cc2)CS3)n[nH]1` gave MC4R ag barr 9.3, Beta apoptosis inactive, ANO1 activ inactive, MC4R antagonist inactive, CSC inhib inactive and TMEM16A inh inactive.
`O=C(COc1cccc(C(F)(F)F)c1)N1CCN(c2ccc(O)cc2)CC1` gave MC4R ag barr inactive, Beta apoptosis inactive, ANO1 activ inactive, MC4R antagonist inactive, CSC inhib 78.0 and TMEM16A inh inactive.
Screening CCN(C(=O)CSc1nnc(SC(C)C)s1)C1CCS(=O)(=O)C1 (stereo unspecified) returned MC4R ag barr inactive, Beta apoptosis inactive, ANO1 activ inactive and MC4R antagonist inactive.
For Cc1ccc(NC(=O)c2nc(S(=O)(=O)Cc3ccccc3)ncc2Cl)cc1 the results were MC4R ag barr inactive, Beta apoptosis 109, ANO1 activ inactive, MC4R antagonist inactive, CSC inhib 104 and TMEM16A inh inactive.
For Cc1cc(C)c2sc(N(CCCN(C)C)C(=O)c3ccc(S(=O)(=O)N4CCc5ccccc5C4)cc3)nc2c1 the results were MC4R ag barr 39, ANO1 activ inactive, MC4R antagonist inactive, CSC inhib inactive and TMEM16A inh inactive.
For COc1ccc(C2NCCc3c2[nH]c2ccccc32)cc1COc1ccc(F)cc1 (stereo unspecified) the results were MC4R ag barr 24, Beta apoptosis 104, ANO1 activ inactive, MC4R antagonist inactive, CSC inhib inconclusive and TMEM16A inh inactive.

Screens deposited in PubChem by several laboratories.
